From ChEMBL document CHEMBL4229344 (Eur J Med Chem, 2018)
The source made the active and inactive calls. The calls are words filed in the database; no cut-off is given here.

How the values were obtained:
[1] = target: Serine/threonine-protein kinase 17B (Homo sapiens) (UniProt O94768); test: Binding affinity to wild-type human full length DRAK2 (M1 to C372 residues) expressed in bacterial expression system assessed as residual binding level at 1 uM by Kinomescan method relative to control
In short: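 KINOMEscan competition binding against 468 purified kinases/mutants, test compound at 1 µM; residual binding relative to control.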

[2] = target: Hormonally up-regulated neu tumor-associated kinase (Homo sapiens) (UniProt P57058); test: Binding affinity to wild-type human partial length HUNK (A31 to K354 residues) expressed in bacterial expression system assessed as residual binding level at 1 uM by Kinomescan method relative to control
[3] = target: Glycogen synthase kinase-3 alpha (Homo sapiens) (UniProt P49840); test: Binding affinity to wild-type human full length GSK3A (M1 to S483 residues) expressed in bacterial expression system assessed as residual binding level at 1 uM by Kinomescan method relative to control
In short: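 Single-concentration (1 μM) competition-binding screen run by KINOMEscan against a panel of 468 purified kinases and mutants. The read-out is the relative binding activity of the test compound to each kinase.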

[4] = target: MAP kinase-activated protein kinase 5 (Homo sapiens) (UniProt Q8IW41); test: Binding affinity to wild-type human partial length MAPKAPK5 (M1 to D322 residues) expressed in mammalian expression system assessed as residual binding level at 1 uM by Kinomescan method relative to control
Chain of MAP kinase-activated protein kinase 5 (Homo sapiens) (Q8IW41 whole entry, the tested form may be a part): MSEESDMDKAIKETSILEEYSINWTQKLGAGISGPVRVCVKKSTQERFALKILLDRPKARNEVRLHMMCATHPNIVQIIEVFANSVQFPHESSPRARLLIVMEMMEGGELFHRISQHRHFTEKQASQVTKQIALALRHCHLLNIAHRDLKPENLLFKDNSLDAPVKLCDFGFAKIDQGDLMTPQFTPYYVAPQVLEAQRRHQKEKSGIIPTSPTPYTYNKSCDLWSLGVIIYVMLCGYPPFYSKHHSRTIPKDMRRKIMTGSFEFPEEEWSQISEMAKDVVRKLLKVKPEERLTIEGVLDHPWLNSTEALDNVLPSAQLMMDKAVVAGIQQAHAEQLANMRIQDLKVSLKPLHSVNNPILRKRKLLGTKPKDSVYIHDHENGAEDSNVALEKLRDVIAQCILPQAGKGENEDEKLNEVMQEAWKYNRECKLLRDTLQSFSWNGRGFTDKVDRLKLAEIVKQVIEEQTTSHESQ

[5] = target: Ephrin type-B receptor 2 (Homo sapiens) (UniProt P29323); test: Binding affinity to wild-type human partial length EPHB2 (I597 to L902 residues) expressed in bacterial expression system assessed as residual binding level at 1 uM by Kinomescan method relative to control
[6] = target: Protein kinase C theta type (Homo sapiens) (UniProt Q04759); test: Binding affinity to wild-type human partial length PRKCQ (L350 to S706 residues) expressed in bacterial expression system assessed as residual binding level at 1 uM by Kinomescan method relative to control
Chain of Protein kinase C theta type (Homo sapiens) (Q04759 whole entry, looked up, the tested form may be a part): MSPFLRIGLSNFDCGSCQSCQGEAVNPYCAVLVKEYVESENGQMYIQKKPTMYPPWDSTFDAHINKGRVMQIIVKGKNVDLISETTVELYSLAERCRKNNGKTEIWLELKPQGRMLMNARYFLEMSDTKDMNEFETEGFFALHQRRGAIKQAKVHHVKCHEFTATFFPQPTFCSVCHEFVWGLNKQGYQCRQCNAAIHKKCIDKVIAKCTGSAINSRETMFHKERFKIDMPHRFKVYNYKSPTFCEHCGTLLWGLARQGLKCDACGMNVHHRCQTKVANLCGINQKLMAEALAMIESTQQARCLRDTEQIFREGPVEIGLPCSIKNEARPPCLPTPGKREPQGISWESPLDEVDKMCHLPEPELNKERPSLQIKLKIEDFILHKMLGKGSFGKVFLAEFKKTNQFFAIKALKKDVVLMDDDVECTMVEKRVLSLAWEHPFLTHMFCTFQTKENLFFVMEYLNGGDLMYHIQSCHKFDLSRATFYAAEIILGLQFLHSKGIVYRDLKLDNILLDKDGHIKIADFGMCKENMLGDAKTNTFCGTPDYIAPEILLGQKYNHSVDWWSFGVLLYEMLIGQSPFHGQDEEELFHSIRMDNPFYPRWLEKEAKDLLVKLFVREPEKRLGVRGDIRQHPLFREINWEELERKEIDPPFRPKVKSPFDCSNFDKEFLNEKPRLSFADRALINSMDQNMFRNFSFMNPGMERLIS
In short: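 KINOMEscan competition binding against a panel of 468 purified kinases/mutants, compound tested at 1 μM; readout is relative binding activity versus control.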

[7] = system: EOL1; test: Cell cycle arrest in human EOL-1 cells assessed as accumulation at G0/G1 phase at 0.01 to 0.3 uM after 12 hrs by propidium iodide/RNase staining-based flow cytometric analysis; format: functional
In short: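 Cells treated with compound or DMSO for the stated periods, fixed overnight in 70% cold ethanol at −20 °C, stained with PI/RNase buffer, then analysed by flow cytometry for cell-cycle distribution. For NCI-H1703 stimulation, PDGF AA was used at 100 ng/mL.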

[8] = target: Phosphatidylinositol 4,5-bisphosphate 3-kinase catalytic subunit alpha isoform (Homo sapiens) (UniProt P42336); test: Binding affinity to wild-type human partial length PIK3CA (R108 to N1068 residues) expressed in mammalian expression system assessed as residual binding level at 1 uM by Kinomescan method relative to control
Chain of Phosphatidylinositol 4,5-bisphosphate 3-kinase catalytic subunit alpha isoform (Homo sapiens) (P42336 whole entry, the tested form may be a part, canonical isoform): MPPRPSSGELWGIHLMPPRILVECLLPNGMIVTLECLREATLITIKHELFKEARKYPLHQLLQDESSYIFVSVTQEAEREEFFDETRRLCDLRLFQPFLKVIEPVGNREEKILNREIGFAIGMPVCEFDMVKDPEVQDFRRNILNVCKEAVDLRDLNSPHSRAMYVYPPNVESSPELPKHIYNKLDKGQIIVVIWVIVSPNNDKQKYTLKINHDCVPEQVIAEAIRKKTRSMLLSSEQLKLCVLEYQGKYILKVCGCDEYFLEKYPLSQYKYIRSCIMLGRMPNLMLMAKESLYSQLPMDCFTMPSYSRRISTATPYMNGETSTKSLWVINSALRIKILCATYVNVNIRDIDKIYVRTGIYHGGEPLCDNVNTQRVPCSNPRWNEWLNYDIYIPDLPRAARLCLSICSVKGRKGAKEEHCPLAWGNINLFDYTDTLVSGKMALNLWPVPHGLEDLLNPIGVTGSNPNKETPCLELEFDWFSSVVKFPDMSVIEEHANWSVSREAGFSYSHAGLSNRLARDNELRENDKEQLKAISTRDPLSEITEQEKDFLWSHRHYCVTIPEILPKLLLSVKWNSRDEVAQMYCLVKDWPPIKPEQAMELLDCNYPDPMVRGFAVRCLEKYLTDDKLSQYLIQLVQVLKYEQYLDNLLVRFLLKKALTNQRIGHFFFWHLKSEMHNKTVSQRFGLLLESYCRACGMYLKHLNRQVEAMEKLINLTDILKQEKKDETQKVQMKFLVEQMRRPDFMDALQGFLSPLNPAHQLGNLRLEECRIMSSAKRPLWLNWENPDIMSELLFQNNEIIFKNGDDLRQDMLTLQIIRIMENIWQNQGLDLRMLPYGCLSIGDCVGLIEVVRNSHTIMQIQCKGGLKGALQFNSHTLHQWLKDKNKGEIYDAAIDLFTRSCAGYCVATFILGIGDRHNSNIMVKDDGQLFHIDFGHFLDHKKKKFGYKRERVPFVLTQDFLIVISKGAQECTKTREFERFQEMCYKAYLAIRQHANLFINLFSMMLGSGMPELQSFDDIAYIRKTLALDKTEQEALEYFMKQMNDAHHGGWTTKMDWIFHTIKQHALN

[9] = target: Cyclin-dependent kinase 17 (Homo sapiens) (UniProt Q00537); test: Binding affinity to wild-type human full length PCTK2 (M1 to F523 residues) expressed in bacterial expression system assessed as residual binding level at 1 uM by Kinomescan method relative to control
Chain of Cyclin-dependent kinase 17 (Homo sapiens) (Q00537 whole entry, looked up, the tested form may be a part): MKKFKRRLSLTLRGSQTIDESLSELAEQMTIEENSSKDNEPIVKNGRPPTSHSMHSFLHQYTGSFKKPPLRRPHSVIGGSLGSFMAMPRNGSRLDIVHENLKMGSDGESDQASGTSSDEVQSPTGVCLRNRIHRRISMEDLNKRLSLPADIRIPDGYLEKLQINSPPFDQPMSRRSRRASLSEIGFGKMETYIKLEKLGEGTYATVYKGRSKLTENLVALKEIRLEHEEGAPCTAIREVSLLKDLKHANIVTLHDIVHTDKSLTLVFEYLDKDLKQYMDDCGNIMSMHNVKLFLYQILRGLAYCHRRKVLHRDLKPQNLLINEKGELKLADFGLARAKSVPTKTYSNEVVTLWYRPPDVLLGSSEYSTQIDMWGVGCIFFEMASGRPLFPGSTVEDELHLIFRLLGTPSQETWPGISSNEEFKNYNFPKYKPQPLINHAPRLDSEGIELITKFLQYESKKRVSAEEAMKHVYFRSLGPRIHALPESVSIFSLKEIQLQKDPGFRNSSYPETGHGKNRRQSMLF
In short: (§1)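 Single-concentration KINOMEscan (DiscoverX) binding screen at 1 μM against a panel of 468 purified kinases and mutants. The read-out is binding relative to control.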

[10] = target: Mitogen-activated protein kinase kinase kinase 10 (Homo sapiens) (UniProt Q02779); test: Binding affinity to wild-type human partial length MLK2 (V52 to W380 residues) expressed in bacterial expression system assessed as residual binding level at 1 uM by Kinomescan method relative to control
Chain of Mitogen-activated protein kinase kinase kinase 10 (Homo sapiens) (Q02779 whole entry, looked up, the tested form may be a part): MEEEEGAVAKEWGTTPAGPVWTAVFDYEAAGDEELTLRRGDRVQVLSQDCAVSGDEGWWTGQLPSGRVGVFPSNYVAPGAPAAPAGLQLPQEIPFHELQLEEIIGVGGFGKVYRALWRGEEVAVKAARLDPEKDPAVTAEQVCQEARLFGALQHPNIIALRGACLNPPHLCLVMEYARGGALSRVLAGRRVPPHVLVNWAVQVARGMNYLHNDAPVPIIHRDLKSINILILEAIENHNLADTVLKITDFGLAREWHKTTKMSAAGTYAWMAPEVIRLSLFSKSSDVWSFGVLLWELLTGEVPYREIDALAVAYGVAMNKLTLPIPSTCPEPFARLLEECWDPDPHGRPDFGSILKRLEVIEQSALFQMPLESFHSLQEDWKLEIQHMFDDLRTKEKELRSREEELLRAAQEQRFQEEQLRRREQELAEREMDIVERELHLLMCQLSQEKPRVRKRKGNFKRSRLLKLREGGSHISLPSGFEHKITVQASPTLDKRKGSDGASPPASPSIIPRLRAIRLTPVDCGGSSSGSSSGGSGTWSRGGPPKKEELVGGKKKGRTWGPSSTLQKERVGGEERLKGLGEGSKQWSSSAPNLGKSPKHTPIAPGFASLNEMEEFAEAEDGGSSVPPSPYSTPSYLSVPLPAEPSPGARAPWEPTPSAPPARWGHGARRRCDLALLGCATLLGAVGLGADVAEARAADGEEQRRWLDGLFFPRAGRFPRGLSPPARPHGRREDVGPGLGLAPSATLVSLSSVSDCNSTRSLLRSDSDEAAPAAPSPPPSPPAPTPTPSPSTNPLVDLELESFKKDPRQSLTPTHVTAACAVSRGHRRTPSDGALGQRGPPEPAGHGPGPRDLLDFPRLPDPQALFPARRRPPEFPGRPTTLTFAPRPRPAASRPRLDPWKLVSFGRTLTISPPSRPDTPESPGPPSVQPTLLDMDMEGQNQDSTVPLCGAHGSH

[11] = target: BMP-2-inducible protein kinase (Homo sapiens) (UniProt Q9NSY1); test: Binding affinity to wild-type human partial length BIKE (S34 to N329 residues) expressed in bacterial expression system assessed as residual binding level at 1 uM by Kinomescan method relative to control; in short: as §1
[12] = system: Receptor-type tyrosine-protein kinase FLT3 (Homo sapiens), P36888 [UNDEFINED MUTATION]; test: Binding affinity to human partial length FLT3 ITD/D835V double mutant expressed in bacterial expression system assessed as residual binding level at 1 uM by Kinomescan method relative to control
Chain of Receptor-type tyrosine-protein kinase FLT3 (Homo sapiens), P36888 [UNDEFINED MUTATION] (P36888 whole entry, looked up, stated change not applied, the tested form may be a part): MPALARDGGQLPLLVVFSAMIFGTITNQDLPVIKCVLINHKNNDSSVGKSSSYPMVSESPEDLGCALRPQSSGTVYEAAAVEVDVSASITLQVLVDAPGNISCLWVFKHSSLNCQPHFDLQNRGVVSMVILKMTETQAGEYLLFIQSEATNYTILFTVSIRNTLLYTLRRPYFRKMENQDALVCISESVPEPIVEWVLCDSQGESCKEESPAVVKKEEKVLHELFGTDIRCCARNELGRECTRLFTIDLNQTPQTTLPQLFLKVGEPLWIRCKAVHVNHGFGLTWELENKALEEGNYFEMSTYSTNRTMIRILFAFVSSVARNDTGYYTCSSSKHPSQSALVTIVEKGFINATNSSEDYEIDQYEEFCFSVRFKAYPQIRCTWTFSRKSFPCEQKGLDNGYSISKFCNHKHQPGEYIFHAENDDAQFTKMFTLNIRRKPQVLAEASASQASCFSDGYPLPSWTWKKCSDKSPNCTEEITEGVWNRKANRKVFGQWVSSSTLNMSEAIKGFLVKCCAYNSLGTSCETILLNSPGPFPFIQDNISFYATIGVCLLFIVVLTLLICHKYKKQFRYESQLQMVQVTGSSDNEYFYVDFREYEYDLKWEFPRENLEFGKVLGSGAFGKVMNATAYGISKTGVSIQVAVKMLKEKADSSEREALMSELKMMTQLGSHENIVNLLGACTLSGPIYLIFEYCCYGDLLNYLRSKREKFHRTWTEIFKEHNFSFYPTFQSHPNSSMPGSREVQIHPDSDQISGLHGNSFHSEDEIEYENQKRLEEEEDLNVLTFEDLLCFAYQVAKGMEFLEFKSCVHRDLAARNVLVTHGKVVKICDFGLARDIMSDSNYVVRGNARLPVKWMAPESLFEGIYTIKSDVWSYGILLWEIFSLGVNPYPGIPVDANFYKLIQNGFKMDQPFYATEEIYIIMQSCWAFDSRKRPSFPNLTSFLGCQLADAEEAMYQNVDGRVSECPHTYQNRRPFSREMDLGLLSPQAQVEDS
In short: (§2)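 Kinome-wide single-concentration binding screen (KINOMEscan) at 1 μM against a panel of 468 purified kinases and mutants. Read-out is relative binding of each kinase compared with control. Selectivity across the panel was summarised as an S(10) score.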

[13] = target: Ephrin type-A receptor 8 (Homo sapiens) (UniProt P29322); test: Binding affinity to wild-type human partial length EPHA8 (Q608 to C920 residues) expressed in bacterial expression system assessed as residual binding level at 1 uM by Kinomescan method relative to control
In short: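 Kinome-wide competition binding screen against a panel of 468 purified kinases/mutants, with the test compound at a single concentration of 1 μM. Read-out is the relative binding activity of each kinase in the presence of compound.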

[14] = system: Receptor-type tyrosine-protein kinase FLT3 (Homo sapiens), P36888 [UNDEFINED MUTATION]; test: Binding affinity to human partial length FLT3 ITD/F691L double mutant expressed in bacterial expression system assessed as residual binding level at 1 uM by Kinomescan method relative to control; in short: as §2
[15] = target: Wee1-like protein kinase 2 (Homo sapiens) (UniProt P0C1S8); test: Binding affinity to wild-type human partial length WEE2 (M204 to K492 residues) expressed in bacterial expression system assessed as residual binding level at 1 uM by Kinomescan method relative to control
[16] = system: NCI-H1703; test: Antiproliferative activity against human NCI-H1703 cells after 72 hrs in presence of PDGF-AA by CellTiter-Glo or CCK-8 assay; format: functional; conditions: NCI-H1703, 72 h
In short: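 Cells in RPMI 1640 with 10% FBS at 37 °C, 5% CO2, seeded at 1–3 × 10^4 cells/mL with serial compound dilutions for 72 h. Viability read by CellTiter-Glo luminescence or CCK-8 absorbance (450/655 nm), normalized to DMSO control.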

[17] = system: Phosphatidylinositol 4,5-bisphosphate 3-kinase catalytic subunit alpha isoform (Homo sapiens), P42336 [C420R]; test: Binding affinity to human partial length PIK3CA C420R mutant (R108 to N1068 residues) expressed in mammalian expression system assessed as residual binding level at 1 uM by Kinomescan method relative to control; in short: as §2
Chain of Phosphatidylinositol 4,5-bisphosphate 3-kinase catalytic subunit alpha isoform (Homo sapiens), P42336 [C420R] (P42336 whole entry C420R, the tested form may be a part, canonical isoform): as the sequence (P42336 whole entry, the tested form may be a part, canonical isoform) above, with C420R counted along it

[18] = target: SRSF protein kinase 2 (Homo sapiens) (UniProt P78362); test: Binding affinity to wild-type human full length SRPK2 (M1 to S686 residues) expressed in bacterial expression system assessed as residual binding level at 1 uM by Kinomescan method relative to control; in short: as §1
[19] = target: RAC-alpha serine/threonine-protein kinase (Homo sapiens) (UniProt P31749); test: Binding affinity to wild-type human partial length AKT1 expressed in bacterial expression system assessed as residual binding level at 1 uM by Kinomescan method relative to control; in short: as §1
[20] = target: Muscle, skeletal receptor tyrosine-protein kinase (Homo sapiens) (UniProt O15146); test: Binding affinity to wild-type human partial length MUSK (M553 to V869 residues) expressed in bacterial expression system assessed as residual binding level at 1 uM by Kinomescan method relative to control

For `Cc1ccc(NC(=O)c2ccc(CN(CCN(C)C)C(=O)c3cccnc3)cc2)cc1Nc1nccc(-c2cccnc2)n1`, which Activity [1] is on record?
The Activity was 94%.

And the Activity [2]?
Its Activity is 90%.

And the Activity [3]?
The Activity was 100%.

And the Activity [4]?
The Activity was 100%.

What about the Activity [5] of the same compound?
Its Activity is 100%.

What about the Activity [6] of the same compound?
The Activity was 83%.

What about the Activity [7] of the same compound?
Its Activity is “Active”.

What about the Activity [8] of the same compound?
Its Activity is 100%.

And the Activity [9]?
Its Activity is 99%.

What about the Activity [10] of the same compound?
Its Activity is 96%.

And the Activity [11]?
The Activity was 99%.

What about the Activity [12] of the same compound?
Its Activity is 98%.

What about the Activity [13] of the same compound?
The Activity was 89%.

What about the Activity [14] of the same compound?
Its Activity is 100%.

And the Activity [15]?
The Activity was 96%.

And the GI50 [16]?
The GI50 was 2990 nM.

And the Activity [17]?
The Activity was 93%.

What about the Activity [18] of the same compound?
Its Activity is 86%.

And the Activity [19]?
Its Activity is 95%.

And the Activity [20]?
The Activity was 100%.
